Source: PubChem BioAssay
An excerpt weighted towards active compounds, which were near 3% of everything screened.
SR-BI DiI-HDL act: SR-BI HDL lipid transfer activation | AID 504775 | 320,000 tested, 0.096% active | CHO ldlA[mSR-BI] cells, DiI-HDL uptake fluorescence, 3 h; 100 = double the neutral-control signal | activation, % at 12.5 µM;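 active = mean replicate activation of at least 60% and every replicate at or above 60%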;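 note: 0% = median plate neutral-control signal and 100% = twice that signal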
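Test system: SR-BI-overexpressing, LDLR-lacking CHO cells. Measured by: DiI fluorescence, bottom read. Medium: Ham's F12 with 0.5% BSA, HEPES 25 mM, pH 7.4. Timing: 3 h uptake period with compound, 37 °C.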
SR-BI DiI inh: mouse SR-BI HDL lipid transfer inhibition. inhibition, % at 12.5 µM. Q61009. ldlA[mSR-BI] CHO cells, DiI-HDL uptake fluorescence, 3 h. 320,000 tested, 0.96% active;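 active = mean replicate inhibition of at least 70% and a set share of replicates each scoring 70 or more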;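 note: 0% = median of neutral control wells and 100% = median of positive control wells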
Target sequence (Q61009 whole entry, looked up): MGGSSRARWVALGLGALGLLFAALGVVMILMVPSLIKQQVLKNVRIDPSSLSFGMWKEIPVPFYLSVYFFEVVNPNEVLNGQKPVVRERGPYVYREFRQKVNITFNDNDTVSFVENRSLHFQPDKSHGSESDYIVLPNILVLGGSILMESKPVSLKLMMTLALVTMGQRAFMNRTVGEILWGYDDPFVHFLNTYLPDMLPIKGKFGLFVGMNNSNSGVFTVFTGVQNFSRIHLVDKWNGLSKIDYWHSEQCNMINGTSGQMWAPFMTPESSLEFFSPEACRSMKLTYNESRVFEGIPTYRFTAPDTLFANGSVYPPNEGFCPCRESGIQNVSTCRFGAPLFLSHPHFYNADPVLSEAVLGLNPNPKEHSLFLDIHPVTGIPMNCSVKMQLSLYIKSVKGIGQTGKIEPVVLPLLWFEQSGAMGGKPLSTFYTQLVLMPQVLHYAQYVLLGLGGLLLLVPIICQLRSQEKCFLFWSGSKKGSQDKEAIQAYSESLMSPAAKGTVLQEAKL
TMEM16A act: mouse TMEM16A channel activation, primary screen. Q8BHY3. HEK293 TMEM16A/YFP-H148Q/I152L, iodide quench fluorescence; active compounds read low. B-score at 10 µM. 340,000 tested, 0.3% active;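 active = fluorescence-ratio B-score plate-corrected deviation score at least 3 library SD below zero, with starting fluorescence score within 5 deviations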;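 note: channel opened by trigger with iodide after compound preincubation; score built on the fluorescence ratio of max minus min over baseline; more negative score means more quench and so TMEM16A activation or potentiation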
FID counter: displaces DNA intercalator in HCV helicase counter-screen; DNA fluorescent intercalator displacement, fluorescence; 290,000 tested, 0.17% active; inhibition, % at 7.9 µM; in the data active = inhibition above about 37%;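 note: 0% = vehicle and 100% = reference compound; higher means more ethidium bromide displaced from hairpin DNA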
Kir21 inh: blocks the mouse Kir2.1 inward-rectifier potassium channel. HEK293-Kir2.1, FluxOR thallium flux fluorescence; active compounds read low. P35561. 310,000 tested, 0.85% active. B-score at 10 µM;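 active = fluorescence ratio B-score at or below minus 3 SD of library scores, with starting-brightness B-score within 2 SD, cut at about -4.2 in these data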;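 note: channel flux triggered by added potassium and thallium sulfate stimulus; B-score of peak minus minimum fluorescence over baseline after thallium stimulus; more negative B-score means stronger Kir2.1 block with less thallium influx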
ANO1 block: mouse TMEM16A channel inhibition, primary screen | Q8BHY3 | HEK293 TMEM16A/YFP iodide influx fluorescence, ionomycin | normalized B-score (activity score, 25-100; higher = stronger inhibition) at 10 µM | 310,000 tested, 1.2% active | AID 588511;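 active = ratio plate-corrected score three or more library SD toward inhibition, starting fluorescence score within five deviations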;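 note: score derived from kinetic fluorescence span divided by baseline fluorescence per well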
TMEM16A reconf: TMEM16A (mouse) chloride channel inhibition, re-confirmation; AID 652189; HEK293 TMEM16A/YFP-H148Q, iodide quench fluorescence; ionomycin added to raise cell calcium; inhibition, % at 10 µM; shares compounds with ANO1 block; 2,300 tested, 39% active;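 active = mean duplicate percent inhibition, scaled so buffer wells are 0 and the reference blocker 100, over three buffer SD above buffer mean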
HEK293 Ca mobil: counter-screen for TMEM16A inhibitors: effect on calcium mobilization; shares compounds with ANO1 block; TMEM16A/YFP HEK293, Fluo4 calcium mobilization; calcium response (% of ionomycin), % at 10 µM; 2,300 tested, 2% active; AID 652231;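 active = duplicate-averaged calcium signal over 20% of the ionomycin maximum, relative to buffer baseline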;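 note: each well's signal is peak minus trough fluorescence divided by its pre-addition baseline; 0% = buffer wells and 100% = ionomycin wells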
YFP-HEK293 quench: acts in parental YFP-HEK293 cells lacking TMEM16A, counter-screen; iodide YFP quench, ionomycin; YFP ratio F(max-min)/F0 at 10 µM; 2,300 tested, under 10 active; shares compounds with ANO1 block;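 active = yellow fluorescent protein signal ratio exceeding the buffer control mean by over 5 SD of those controls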;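 note: ratio is mean of duplicate wells from kinetic YFP trace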
ClC-1 inh: selectivity of TMEM16A inhibitors: inhibition of rat ClC-1 chloride channel. shares compounds with ANO1 block. CHO ClC-1-YFP, iodide influx fluorescence quench; iodide control reads 0, buffer control 100. ratio percent, % at 10 µM. 2,300 tested, under 10 active. AID 652236;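 active = duplicate-mean ratio percent above the mean of iodide-only control wells, which defines zero, plus 5 of their SD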;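 note: higher percent means stronger block of ClC-1 iodide influx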
* = called active by the depositor; i = inactive; ? = inconclusive; . = not tested or not shown.

SMILES	SR-BI DiI-HDL act	SR-BI DiI inh	TMEM16A act	FID counter	Kir21 inh	ANO1 block	TMEM16A reconf	HEK293 Ca mobil	YFP-HEK293 quench	ClC-1 inh
COc1ccc(CNC(=O)CCSc2nc(-c3ccc4c(c3)OCO4)cc(C(F)(F)F)n2)cc1	-48	48	i	2	1.6	i	i	i	-1	-14
O=C(NCCN1CCOCC1)c1cccc(S(=O)(=O)Nc2cc(Cl)ccc2Cl)c1	11	-11	i	.	.	.	.	.	.	.
O=S(=O)(O)c1cccnc1SCc1ccccc1	4	-4	i	.	0.81	i	.	.	.	.
NC(=O)c1ccc(NC(=O)c2ccc(CN3CCOCC3)cc2)cc1	18	-18	i	-5	-0.88	i	.	.	.	.
O=S(=O)(Nc1nc(-c2ccccc2)cs1)c1cccc(C(F)(F)F)c1	.	.	i	-27	1.6	100*	25%*	i	-1	-20
Cc1ccccc1NC(=O)CSc1nnc(NC(=O)C2CC2)s1	.	.	i	-3	1.5	i	.	.	.	.
CCOC(=O)CN(C)C(=O)C1CCCN1C(=O)OC(C)(C)C (stereo unspecified)	7	-7	i	.	0	i	.	.	.	.
Cc1ccsc1CN(C)C(=O)CN1C(=O)NC(c2ccccc2)(c2ccccc2)C1=O	23	-23	i	.	.	.	.	.	.	.
Cc1nc(C)n(CC(C)C(=O)N2CCN(S(=O)(=O)c3ccccc3)CC2)n1 (stereo unspecified)	.	.	i	-4	-0.16	25*	i	i	-0.96	-3
CS(=O)(=O)N1CCc2cc(-c3csc(NC(=O)Cc4cccs4)n3)ccc21	-55	55	i	-11	1.1	25*	31%*	i	-0.89	-5
CCC(C)NC(=O)C1CCC(CNS(=O)(=O)c2ccccc2)CC1 (stereo unspecified)	-11	11	i	-19	-2.1	i	i	i	-0.86	0
N#Cc1nc(-c2ccccc2Cl)oc1N1CCCCC1	-7	7	i	-9	0.05	25*	i	i	-1	-7
CN1CCCC1CCNc1ccc2sc3ccccc3c(=O)c2c1 (stereo unspecified)	-69	69	i	.	-15	i	i	i	-0.73	6
CCOC(=O)c1[nH]c2c(c1C)C(=O)CC(c1ccco1)C2 (stereo unspecified)	-57	57	i	-3	0.27	i	.	.	.	.
CCOC(=O)CC(NC(=O)Cc1cccs1)c1ccccc1Cl (stereo unspecified)	3	-3	i	-8	-0.63	i	.	.	.	.
CC(C)(C)c1cc(C(c2cccnc2)N2CCN(CCO)CC2)cc(C(C)(C)C)c1O (stereo unspecified)	32	-32	i	-23	-0.41	100*	68%*	i	-1.1	-42
CC1C/C(=N/N=C2/NC(=O)CS2)CC(C)(C)C1 (stereo unspecified)	21	-21	i	-4	0.68	100*	i	i	-1.2	-13
Cc1cc(C)c(N=Cc2c(O)c3ccccc3oc2=O)c(C)c1	.	.	i	-24	0.14	i	.	.	.	.
CCN(CC)CCN1C(=O)C(=O)/C(=C(/O)c2c(C)[nH]c(C(=O)OC)c2C)C1c1ccc(C)o1 (stereo unspecified)	8	-8	i	-4	0.43	i	.	.	.	.
O=C1OC(c2ccccc2)=N/C1=C/c1cccc(OC(=O)c2cccs2)c1	11	-11	i	-40	-0.09	25*	i	i	-1.1	-8
CCOC(=O)c1sc(=S)n(C)c1NC(=O)c1ccc(OC)cc1	-1	1	i	-1	-1.2	i	.	.	.	.
O=C(O)Cn1cc(C(=S)N2CCOCC2)c2ccccc21	-1	1	i	1	0.25	25*	i	i	-1.4	-5
C/C(=N\NC(=O)c1cccc(Cl)c1)C1C(=O)c2ccccc2C1=O	.	.	i	-6	0.1	100*	i	i	-1.1	-14
Cc1cnc(C(=O)OCC(=O)N2C(C)CCCC2C)cn1 (stereo unspecified)	-5	5	i	.	.	.	.	.	.	.
CC(=O)c1cccc(NC(=O)c2ccc(CN3CCc4ccccc4C3)cc2)c1	-52	52	i	-2	1.1	i	20%*	i	-0.96	-11
SMILES	SR-BI DiI-HDL act	SR-BI DiI inh	TMEM16A act	FID counter	Kir21 inh	ANO1 block	TMEM16A reconf	HEK293 Ca mobil	YFP-HEK293 quench	ClC-1 inh
Cc1cc(Cl)cc2c1NC(=O)[C@]21[C@@H]2C(=O)N(Cc3ccccc3)C(=O)[C@@H]2[C@@H]2CCCN21	18	6	i	-32	1.1	25*	i	i	-1.2	-4
CC(=O)c1cccc(NS(=O)(=O)c2ccc(-c3cnc(C4CC4)o3)cc2)c1	22	-22	i	-25	0.04	25*	16%*	i	-1	-17
Cc1cc(=O)oc2cc(OCC(O)CN3CCc4ccccc4C3)ccc12 (stereo unspecified)	-17	17	i	0	-0.21	25*	i	i	-1.3	-8
Cc1ccccc1OCC(=O)N/N=C/c1ccc(N2CCOCC2)o1	16	-16	i	-23	-0.65	i	.	.	.	.
Fc1cccc(Cl)c1CSc1nnnn1-c1ccc2c(c1)OCO2	10	-10	i	-13	-0.03	25*	i	i	-0.94	-7
CCc1nnc(NC(=O)CSc2nnc(-c3ccccc3OC)n2-c2ccccc2)s1	53	-53	i	-29	2	25*	i	i	-1.1	-10
O=C(O)c1cc(N/N=C/c2ccc(N3CCOCC3)s2)ccc1Cl	20	-20	i	-17	-0.03	i	.	.	.	.
N#CC1=C(N)NC(SCC(=O)c2ccc(Cl)cc2)=C(C#N)C12CCCC2	-13	13	i	-1	-1.6	100*	i	i	-1.1	-6
COC(=O)c1sc(C(C)(C)C)cc1CS(=O)(=O)c1ccc(Cl)cc1	-35	35	i	-26	-2.5	i	.	.	.	.
COCCN=c1scc(-c2ccc3c(c2)NC(=O)CO3)n1/N=C(\C)c1ccc(O)cc1	-71	?	i	-17	-1.3	i	.	.	.	.
c1coc(CNc2ncnc3c2oc2ccccc23)c1	18	-18	i	-10	.	100*	i	i	-1	-5
